Screening results (PubChem BioAssay)
APJ antag: antagonists of human apelin receptor APJ, primary screen, CHO-K1 cells, beta-arrestin complementation, luminescence. P35414. inhibition, % at 20 µM. 330,000 tested, 0.32% active. AID 2521, 2010;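 active = inhibition above about 40% at 20 µM, limit read from the data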;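 also: cells challenged with 10 nM apelin-13 agonist together with compound; plate controls were apelin-13 plus DMSO wells for no effect and DMSO wells lacking apelin-13 for full effect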
Target sequence (P35414 whole entry, looked up): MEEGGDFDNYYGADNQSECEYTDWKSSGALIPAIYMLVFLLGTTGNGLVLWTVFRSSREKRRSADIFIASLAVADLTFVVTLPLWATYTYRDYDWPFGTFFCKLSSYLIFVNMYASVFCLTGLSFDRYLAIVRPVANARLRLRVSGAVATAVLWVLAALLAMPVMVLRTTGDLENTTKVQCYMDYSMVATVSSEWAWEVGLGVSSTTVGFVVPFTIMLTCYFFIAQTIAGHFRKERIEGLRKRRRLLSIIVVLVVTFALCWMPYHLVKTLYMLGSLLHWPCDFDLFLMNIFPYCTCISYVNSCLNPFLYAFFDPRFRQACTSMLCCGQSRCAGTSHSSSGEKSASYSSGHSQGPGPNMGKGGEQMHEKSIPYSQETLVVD
APJ ag: agonists of human apelin receptor APJ, primary screen, CHO-K1 cells, PathHunter beta-arrestin, luminescence; P35414; 0% DMSO wells, 100% apelin; activation, % at 20 µM; 330,000 tested, 0.11% active; AID 2520, 2010;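 active = activation more than six SD over the plate average, tested at 20 µM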;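 also: 0% = DMSO alone and 100% = apelin-13 at 10 nM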
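Test system – PathHunter CHO-K1 APJ (AGTRL-1) beta-arrestin reporter cells · Input – 1000 cells/well · Compound – single test compound dose, 20 µM final, 1% DMSO · Times – compound stimulation 90 min at 25 °C, detection 60 min · Technique – beta-gal luminescence · Read-out basis – APJ–arrestin association signal · Control set – negative DMSO alone, positive Apelin-13 at 10 nM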
CCR6 antag: CCR6 receptor antagonists, primary screen, cell-based, CHO-K1, luminescence, beta-arrestin, uHTS | CHO-K1 CCR6 PathHunter beta-arrestin, CCL20-stimulated | inhibition, % at 20 µM | 340,000 tested, 0.49% active | AID 493098, 2011;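 active = compounds whose inhibition of the agonist-driven luminescence signal at 20 µM reaches about 50%, limit read from the data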;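 also: cells stimulated with CCL20 at 14 nM final; plate controls were DMSO with CCL20 for no effect and DMSO without agonist for full effect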
CXCR6 block: CXCR6 receptor inhibitors, primary screen, cell-based, beta-arrestin, luminescence, CHO-K1 PathHunter, 1536-well. inhibition, % at 20 µM. C-X-C chemokine receptor type 6 (Homo sapiens), O00574. 360,000 tested, 0.36% active; in the data active = inhibition above about 34%, passing the limit was not always enough;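 also: antagonist mode with CXCL16 agonist at 10 nM final; 0% = 10 nM CXCL16 with DMSO and 100% = unstimulated wells without agonist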
EBI2 antag: EBI2 receptor antagonists, beta-arrestin recruitment, primary screen, cell-based, luminescence, 7a,25-OHC stimulation, uHTS; G-protein coupled receptor 183 (Homo sapiens), P32249; 7a,25-OHC stimulated; inhibition, % at 5 µM; 360,000 tested, 0.81% active; in the data active = inhibition above about 38%;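 also: enzyme fragment complementation signal reports receptor beta-arrestin coupling in cells; 0% = agonist plus DMSO wells and 100% = wells without agonist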
CXCR6 antag conf: CXCR6 receptor antagonists, confirmation, cell-based, single concentration, beta-arrestin, luminescence; shares compounds with CXCR6 block; CHO-K1 CXCR6 PathHunter beta-arrestin; inhibition, % at 20 µM; 700 tested, 65% active;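 active = mean inhibition over four retests above 40%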;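 also: receptor stimulated with 10 nM CXCL16 agonist; beta-galactosidase fragment complementation upon beta-arrestin recruitment to receptor; plate controls were CXCL16 plus DMSO for no effect and DMSO without CXCL16 for full effect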
Numbers without * were called inactive. Shown are actives, neighbours in structure and some others; about 1.5% of the full set was active somewhere.

`CN1c2ccc([N+](=O)[O-])cc2N(C)C1(C)c1ccccc1` (stereo unspecified) gave APJ antag 28, APJ ag -9, CCR6 antag 54*, CXCR6 block 43*, EBI2 antag 17 and CXCR6 antag conf 38.
Screening COc1ccc([N+](=O)[O-])cc1NC(=O)C(C)N(C)Cc1ccc(Br)cc1 (stereo unspecified) returned APJ antag 9, APJ ag -3, CCR6 antag 17, CXCR6 block 12 and EBI2 antag 37.
Screening CS(=O)(=O)c1ccc(C(=O)OCc2nnc(-c3ccccc3)o2)cc1[N+](=O)[O-] returned CCR6 antag 62*, CXCR6 block 64*, EBI2 antag 56* and CXCR6 antag conf 76*.
Screening COc1ccccc1C(=O)COC(=O)CN1C(=O)NC2(CCCC2)C1=O returned APJ antag 1, APJ ag 0, CCR6 antag 6, CXCR6 block -2 and EBI2 antag -1.
`COC(=O)[C@]1(Cc2ccccc2)N[C@H](CN(C)C(=O)Nc2ccc(OC)cc2)[C@@H]2C(=O)N(C)C(=O)[C@@H]21` gave APJ antag -6, APJ ag -4, CCR6 antag -4, CXCR6 block -3 and EBI2 antag -7.
For CN(Cc1ccccn1)C(=O)C1CCC(=O)N(Cc2cccc(C(F)(F)F)c2)C1 (stereo unspecified) the results were APJ antag 14, APJ ag 4, CCR6 antag 13, CXCR6 block 6 and EBI2 antag 2.
Cc1cccc(C(=O)Nc2ccc(C(=O)/C=C/c3cccnc3)cc2)c1 was read as CCR6 antag 34, CXCR6 block 36*, EBI2 antag 33 and CXCR6 antag conf 44*.
Screening CC(C)(C)NC(=O)NC(=O)COC(=O)c1c(F)cccc1Cl returned APJ antag 4, APJ ag -1, CCR6 antag 9, CXCR6 block 40*, EBI2 antag 14 and CXCR6 antag conf 6.
COc1ccc(Nc2nc(-c3ccccc3)c(C(=O)Nc3cccnc3)s2)cc1 was read as APJ antag -7, APJ ag -2, CCR6 antag 11, CXCR6 block -4 and EBI2 antag 13.
COC(=O)C1=C(C(=O)OC)[C@@H]2N(C)c3ccc(OC)cc3[C@@]23C[C@@H](C(=O)OC)N(C(=O)c2cc(C)oc2C)C3=N1 was read as APJ antag 14, APJ ag 5 and CCR6 antag 14.
`COc1cccc(NC(=O)CN(C)C(=O)c2ccc3c(c2)CC(c2ccccc2)OC3=O)c1` (stereo unspecified) gave APJ antag 6, APJ ag -2, CCR6 antag 26, CXCR6 block 4 and EBI2 antag 33.
C[C@H]1CN([C@@H](C)CO)C(=O)CCCn2nncc2CO[C@@H]1CN(C)Cc1ccccc1C(F)(F)F was read as CXCR6 block 39*, EBI2 antag -1 and CXCR6 antag conf 1.
Cc1ccc(NS(=O)(=O)c2cc([N+](=O)[O-])ccc2NNC(=S)Nc2cc(C)ccc2C)c(C)c1 was read as APJ antag 53*, APJ ag -8, CCR6 antag 86*, CXCR6 block 63*, EBI2 antag 13 and CXCR6 antag conf 64*.
For O=C(Nc1cc(Cl)cc(Cl)c1)N[C@@H]1CC[C@@H](CCNS(=O)(=O)c2cccc(F)c2)O[C@@H]1CO the results were EBI2 antag 12.
Screening CC1(C)Cc2ccccc2C(NNC(=O)c2ccccn2)=N1 returned APJ antag 22, APJ ag -6, CCR6 antag 28, CXCR6 block 45*, EBI2 antag -3 and CXCR6 antag conf 41*.
CC(C)(C)OC(=O)N1CCC(Cc2cc(-c3cccnc3)no2)(C(=O)O)CC1 was read as APJ antag 16, APJ ag 3, CCR6 antag 12, CXCR6 block -1 and EBI2 antag -2.
Screening Cc1ccc2[nH]c(C(=O)NCCN3CCCC3)cc2c1 returned APJ antag 3, APJ ag -1, CCR6 antag 15, CXCR6 block -11 and EBI2 antag -13.
Screening O=C(C(=Cc1ccc(F)cc1)C(=O)c1ccccc1)c1ccccc1 returned CXCR6 block 42*, EBI2 antag 25 and CXCR6 antag conf 58*.
`COc1ccc(CN2CCC[C@]3(N[C@H](c4ccc(C)cc4)[C@@H]4C(=O)N(C)C(=O)[C@@H]43)C2=O)cc1` gave CXCR6 block -7 and EBI2 antag -3.
`Cc1cc(C)cc(NC(=O)c2cccnc2)c1` gave APJ antag -4, APJ ag 2, CCR6 antag 13, CXCR6 block 40*, EBI2 antag -3 and CXCR6 antag conf 5.
Screening CC(Sc1ccccc1)C(=O)NCC1COc2ccccc2O1 (stereo unspecified) returned APJ antag 8, APJ ag 6, CCR6 antag 7, CXCR6 block 8 and EBI2 antag 13.
Screening O=C(CN1CCN(S(=O)(=O)N2CCCCC2)CC1)Nc1ccc(Cl)c(Cl)c1 returned APJ antag 2, APJ ag -3, CCR6 antag 13, CXCR6 block -2 and EBI2 antag 25.
CSCCNC(=O)C1(C)CCN1C(=O)c1sccc1C (stereo unspecified) was read as CXCR6 block 8 and EBI2 antag -12.
Screening CCNC(=O)c1nc[nH]c1C(=O)NCC returned APJ antag -11, APJ ag -5, CCR6 antag 25, CXCR6 block 59*, EBI2 antag 5 and CXCR6 antag conf -1.
Screening N#CC(C#N)=C1C=CC=CN1/C(=C\c1ccco1)C(=O)c1ccc(-c2ccccc2)cc1 returned CCR6 antag 83*, CXCR6 block 44*, EBI2 antag 29 and CXCR6 antag conf 51*.
For Cc1occc1C(=O)NNC(=S)NC(=O)COc1ccc(Cl)cc1Cl the results were APJ antag 29, APJ ag -4, CCR6 antag 48, CXCR6 block 42*, EBI2 antag 3 and CXCR6 antag conf 37.
CCOc1cc(Br)c(Br)c(C=Nc2ccc(NC(C)=O)cc2)c1O was read as APJ antag 31, APJ ag -5, CCR6 antag 19, CXCR6 block 42*, EBI2 antag 20 and CXCR6 antag conf 70*.
For N#Cc1c(C#N)c(SSc2c(C#N)c(C#N)c(N)n2-c2ccccc2)n(-c2ccccc2)c1N the results were CCR6 antag 109*, CXCR6 block 101*, EBI2 antag -17 and CXCR6 antag conf 85*.
O=C(COc1ccc(Cl)cc1)N/N=C/c1cccc2cccnc12 was read as APJ antag 8, APJ ag 1, CXCR6 block 44*, EBI2 antag 25 and CXCR6 antag conf 56*.
